Results gathered from unrelated publications.
Lines come from different studies, so protocols differ.
Target: Serine/threonine-protein kinase PLK2 (PLK2, Homo sapiens, UniProt Q9NYY3)

COc1cc(-c2cn(C3CCc4ccccc4N(CC(F)(F)F)C3=O)nn2)ccc1-n1ccc(C)n1 (stereo not shown)
remaining binding (cell-free assay; competition with immobilised ligand; 1 µM): 100%

CN1CC(Oc2cnc(C#N)cc2-c2ccn3nc(NC(=O)C4CC4)cc3c2)C1
inhibition (enzyme activity; inhibitor; 1 µM): 1%

CCCCN(CCCC)C(=O)CN1C[C@@H](c2cc(OC)c3c(c2)OCO3)[C@H](C(=O)O)[C@H]1CC(C)(C)CCC
remaining binding (cell-free assay; competition with immobilised ligand; 1 µM): 98.4%

N[C@@H]1CCN(c2nccc(-c3cnn4ncccc34)n2)C1
remaining binding (binding; 1 µM): 100%

O=C(O)[C@H]1[C@H](Cn2nnc3ccccc3c2=O)CC[C@@H]1C(=O)c1ccc(OCCC2CCOCC2)cc1
remaining binding (cell-free assay; competition with immobilised ligand; 1 µM): 100%

COc1cc(-c2cc(-c3ccc(N4CCNCC4)cc3)cnc2C)cc(OC)c1OC
inhibition (enzyme activity; inhibitor; 0.1 µM): 7%

CNC(=O)c1cc(Oc2ccc(NC(=O)Nc3ccc(Cl)c(C(F)(F)F)c3)cc2)ccn1
inhibition (enzyme activity; inhibitor; 0.3 µM): -1%

O=C(Nc1cnn(-c2csc(C(=O)NC3COC3)c2)c1)Nc1ccccc1Cl
remaining activity (enzyme activity; inhibitor; 5 µM): 86%

COc1cc2ncnc(Nc3ccc(Oc4ccccc4)cc3C)c2cc1OC
inhibition (enzyme activity; inhibitor; 1 µM): 5%

O=C1Nc2ccc(Cl)cc2C1=Cc1cc(Cl)c(O)c(Cl)c1
remaining signal (cell-free assay; 0.5 µM): 95.4%

O=C(O)c1cc(-c2ccc(C3CCNCC3)cc2)c2ccc(-c3ccc(C(F)(F)F)cc3)cc2c1
remaining binding (cell-free assay; competition with immobilised ligand; 1 µM): 100%

COc1cc2c(Nc3ccc(Br)cc3F)ncnc2cc1OCC1CCN(C)CC1
remaining signal (cell-free assay; 0.5 µM): 103%

CO[C@@H](C)c1c(Nc2ccc([C@H](N(C)C(=O)C3CCS(=O)(=O)CC3)C(F)(F)F)cc2)cnc2cc(Cl)nn12
remaining binding (cell-free assay; competition with immobilised ligand; 1 µM): 100%

CC/C(=N\NC(=O)NCc1cccc(O)c1)c1ccc(O)c(C)c1O
inhibition (enzyme activity; inhibitor; 0.1 µM): 1.3%

Cc1cc(NC(=O)c2cccc3cc(-c4cccc5[nH]nc(N)c45)ccc23)ccc1F
activity vs control (enzyme activity; inhibitor; 0.1 µM): 91%

Cc1ccc(Nc2nccc(N(C)c3ccc4c(C)n(C)nc4c3)n2)cc1S(N)(=O)=O
inhibition (enzyme activity; inhibitor; 10 µM): -4%
